These results are taken from ChEMBL document CHEMBL1156009, “Eleven amino acid glucagon-like peptide-1 receptor agonists with antidiabetic activity” (J Med Chem, 2009).

Bounds are passed on as bounds.

The target of this experiment is Glucagon-like peptide 1 receptor (Homo sapiens, UniProt P43220). Put plainly: Agonist activity at human GLP1R expressed in CHO cells assessed as stimulation of intracellular [3H]cAMP accumulation after 30 mins by scintillation proximity assay. In kind it is functional, cell-based. The method, boiled down: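 CHO cells stably expressing human or mouse GLP-1R, grown in F-12 with 10% FBS plus Geneticin (0.4 mg/mL human, 1 mg/mL mouse), plated 2×10^4/well overnight. Half-log dilutions made in DMSO, then in DPBS with 0.1 mM IBMX and 0.05% BSA (final 1% DMSO). Cells exposed 30 min. cAMP read by SPA and converted to pmol via standard curve. Duplicates, at least three separate runs.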
Sequence of Glucagon-like peptide 1 receptor (P43220 whole entry): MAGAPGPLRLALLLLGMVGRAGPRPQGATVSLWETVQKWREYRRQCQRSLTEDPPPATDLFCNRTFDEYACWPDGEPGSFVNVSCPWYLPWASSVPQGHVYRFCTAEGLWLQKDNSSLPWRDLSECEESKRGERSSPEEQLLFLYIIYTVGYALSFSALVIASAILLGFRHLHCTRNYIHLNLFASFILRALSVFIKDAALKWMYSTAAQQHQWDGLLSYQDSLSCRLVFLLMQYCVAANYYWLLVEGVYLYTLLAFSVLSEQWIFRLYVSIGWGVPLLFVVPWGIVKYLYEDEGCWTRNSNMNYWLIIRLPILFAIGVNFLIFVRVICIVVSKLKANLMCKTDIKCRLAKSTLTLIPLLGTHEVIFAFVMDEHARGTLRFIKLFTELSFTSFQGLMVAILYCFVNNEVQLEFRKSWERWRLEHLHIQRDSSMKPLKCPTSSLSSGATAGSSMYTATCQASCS
`C[C@H](NC(=O)[C@@H](N)Cc1cnc[nH]1)C(=O)N[C@@H](CCC(=O)O)C(=O)NCC(=O)N[C@H](C(=O)N[C@@H](Cc1ccccc1)C(=O)N[C@H](C(=O)N[C@@H](CO)C(=O)N[C@@H](CC(=O)O)C(=O)N[C@@H](Cc1ccc(-c2ccccc2)cc1)C(=O)N[C@@H](Cc1ccc(-c2ccccc2)cc1)C(=O)O)[C@@H](C)O)[C@@H](C)O`: the EC50 is > 10000 nM.
The figure for `Cc1ccccc1-c1ccc(C[C@H](NC(=O)[C@H](Cc2ccc(-c3ccccc3)cc2)NC(=O)[C@H](CC(=O)O)NC(=O)[C@H](CO)NC(=O)[C@@H](NC(=O)[C@H](Cc2ccccc2)NC(=O)[C@@H](NC(=O)CNC(=O)[C@H](CCC(=O)O)NC(=O)[C@H](C)NC(=O)[C@@H](N)Cc2cnc[nH]2)[C@@H](C)O)[C@@H](C)O)C(N)=O)cc1` is 480 nM; for `Cc1ccccc1-c1ccc(C[C@H](NC(=O)[C@H](Cc2ccc(-c3ccccc3C)cc2)NC(=O)[C@H](CC(=O)O)NC(=O)[C@H](CO)NC(=O)[C@@H](NC(=O)[C@H](Cc2ccccc2)NC(=O)[C@@H](NC(=O)CNC(=O)[C@H](CCC(=O)O)NC(=O)[C@H](C)NC(=O)[C@@H](N)Cc2cnc[nH]2)[C@@H](C)O)[C@@H](C)O)C(N)=O)cc1` it is 148 nM; for `Cc1ccc(-c2ccc(C[C@H](NC(=O)[C@H](Cc3ccc(-c4ccccc4)cc3)NC(=O)[C@H](CC(=O)O)NC(=O)[C@H](CO)NC(=O)[C@@H](NC(=O)[C@H](Cc3ccccc3)NC(=O)[C@@H](NC(=O)CNC(=O)[C@H](CCC(=O)O)NC(=O)[C@H](C)NC(=O)[C@@H](N)Cc3cnc[nH]3)[C@@H](C)O)[C@@H](C)O)C(N)=O)cc2)cc1` it is 270 nM.
The figure for `Cc1cccc(-c2ccc(C[C@H](NC(=O)[C@H](Cc3ccc(-c4ccccc4)cc3)NC(=O)[C@H](CC(=O)O)NC(=O)[C@H](CO)NC(=O)[C@@H](NC(=O)[C@H](Cc3ccccc3)NC(=O)[C@@H](NC(=O)CNC(=O)[C@H](CCC(=O)O)NC(=O)[C@H](C)NC(=O)[C@@H](N)Cc3cnc[nH]3)[C@@H](C)O)[C@@H](C)O)C(N)=O)cc2)c1` is 215 nM; for `C[C@H](NC(=O)[C@@H](N)Cc1cnc[nH]1)C(=O)N[C@@H](CCC(=O)O)C(=O)NCC(=O)N[C@H](C(=O)N[C@@H](Cc1ccccc1)C(=O)N[C@H](C(=O)N[C@@H](CO)C(=O)N[C@@H](CC(=O)O)C(=O)N[C@@H](Cc1ccc(-c2ccccc2)cc1)C(=O)N[C@@H](Cc1ccc(-c2ccccc2)cc1)C(=O)N[C@@H](Cc1ccc(-c2ccccc2)cc1)C(N)=O)[C@@H](C)O)[C@@H](C)O` it is 787 nM.
The figure for `COc1ccc(-c2ccc(C[C@H](NC(=O)[C@H](Cc3ccc(-c4ccccc4)cc3)NC(=O)[C@H](CC(=O)O)NC(=O)[C@H](CO)NC(=O)[C@@H](NC(=O)[C@H](Cc3ccccc3)NC(=O)[C@@H](NC(=O)CNC(=O)[C@H](CCC(=O)O)NC(=O)[C@H](C)NC(=O)[C@@H](N)Cc3cnc[nH]3)[C@@H](C)O)[C@@H](C)O)C(N)=O)cc2)cc1` is 390 nM.
`C[C@H](NC(=O)[C@@H](N)Cc1cnc[nH]1)C(=O)N[C@@H](CCC(=O)O)C(=O)NCC(=O)N[C@H](C(=O)N[C@@H](Cc1ccccc1)C(=O)N[C@H](C(=O)N[C@@H](CO)C(=O)N[C@@H](CC(=O)O)C(=O)N[C@@H](Cc1ccc(-c2ccccc2)cc1)C(=O)N[C@@H](Cc1ccc(-c2ccc(F)cc2)cc1)C(N)=O)[C@@H](C)O)[C@@H](C)O`: the EC50 was 430 nM.
The figure for `Cc1cccc(-c2ccc(C[C@H](NC(=O)[C@H](Cc3ccc(-c4ccccc4C)cc3)NC(=O)[C@H](CC(=O)O)NC(=O)[C@H](CO)NC(=O)[C@@H](NC(=O)[C@H](Cc3ccccc3)NC(=O)[C@@H](NC(=O)CNC(=O)[C@H](CCC(=O)O)NC(=O)[C@H](C)NC(=O)[C@@H](N)Cc3cnc[nH]3)[C@@H](C)O)[C@@H](C)O)C(N)=O)cc2)c1` is 87 nM; for `C[C@H](NC(=O)[C@@H](N)Cc1cnc[nH]1)C(=O)N[C@@H](CCC(=O)O)C(=O)NCC(=O)N[C@H](C(=O)N[C@@H](Cc1ccccc1)C(=O)N[C@H](C(=O)N[C@@H](CO)C(=O)N[C@@H](CC(=O)O)C(=O)N[C@@H](Cc1ccc(-c2ccccc2)cc1)C(N)=O)[C@@H](C)O)[C@@H](C)O` it is > 10000 nM.
